NR2E3 ag-1 = human photoreceptor-specific nuclear receptor agonism | Q9Y5X4 | CHO-S Gal4-NCOR/VP16-NR2E3 two-hybrid, luciferase | inhibition of corepressor binding, % at 3.98 µM | 360,000 compounds, 0.35% hits | AID 602229;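 active = inhibition above the mean of all tested compounds plus 3 SD, cut at about 70% in these data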;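 also: higher means lower luciferase signal from less NR2E3 corepressor binding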
NR1D1 modulator = Rev-erb alpha (human) modulation; P20393; Rev-erbα–FITC-DNA binding, fluorescence polarization, 90 min; activity, % at 10 µM; 370,000 compounds, 0.79% hits; AID 1259318;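 active = activity above about 14%, limit read from the data; passing the limit was not always enough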
PG9 Ab binder = small molecules binding HIV-1 gp120 antibody PG9 | TR-FRET gp120-PG9 antibody binding | inhibition, % at 6.7 µM | 360,000 compounds, 0.43% hits | AID 624416; in the data active = inhibition above about 8.5%
NR2E3 ag-2 = agonists of human nuclear receptor NR2E3. GST-NR2E3/biotin-RetCOR TR-FRET, 1536-well. 320,000 compounds, 0.12% hits. AID 2300. Q9Y5X4. inhibition of corepressor binding, % at 4.78 µM;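 active = percent inhibition above the cutoff of mean plus 3 SD of all tested compounds, set per screening campaign, cut at about 20% in these data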
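Material: NR2E3–RetCOR corepressor complex / Incubation: Compound–protein incubation for 5 h at 4 °C / Dosing: compound at 4.8 µM, single dose / Detection: time-resolved FRET / Benchmarks: high control biotin, low control 0.6% DMSO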
GalR3 antagonist = antagonists of human GalR3; O60755; HEK293 GalR3-CNG cAMP membrane potential fluorescence; galR3 body fused to GalR1 C-terminus; inhibition, % at 3 µM; 360,000 compounds, 0.44% hits; AID 651719;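 active = inhibition above the screen-wide average plus 3 SD, cut at about 13% in these data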;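 also: forskolin and galanin both at EC90 stimulate the cells; cAMP rise reported by CNG channel membrane potential dye signal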
Target sequence (O60755 1-299 limits assumed): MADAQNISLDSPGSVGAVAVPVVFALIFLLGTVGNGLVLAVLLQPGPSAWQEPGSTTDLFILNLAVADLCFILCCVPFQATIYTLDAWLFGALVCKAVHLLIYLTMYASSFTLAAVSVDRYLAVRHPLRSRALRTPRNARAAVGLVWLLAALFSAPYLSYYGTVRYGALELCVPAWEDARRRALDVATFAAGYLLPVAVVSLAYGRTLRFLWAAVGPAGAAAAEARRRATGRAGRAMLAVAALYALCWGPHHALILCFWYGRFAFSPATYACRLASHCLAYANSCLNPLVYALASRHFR
NR2E3 ag confirm = confirmation of human NR2E3 agonists | shares compounds with NR2E3 ag-1 | CHO-S mammalian two-hybrid NR2E3-NCOR, luciferase luminescence | inhibition, % at 3.98 µM | 2,300 compounds, 51% hits | AID 624378;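 active = average inhibition above a cutoff equal to the mean inhibition of all tested compounds plus one SD, cut at about 70% in these data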
GAL4-VP16 luc = counter-screen for NR2E3 agonists: GAL4-VP16 reporter inhibitors; shares compounds with NR2E3 ag-1; CHO-S GAL4-VP16 luciferase reporter, luminescence; inhibition, % at 3.98 µM; 2,300 compounds, 29% hits;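 active = mean inhibition above a cutoff equal to the average over all tested compounds plus one standard deviation, cut at about 70% in these data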;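 also: luciferase from a UAS reporter driven by GAL4-VP16 transactivation; higher means less reporter light so more repression of VP16 activity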
Large screens that a line does not name were inactive (follow-up assays come after a bar, where shown). Hits are enriched below; roughly 1.8% of the tested compounds scored in any of these assays.

COC(=O)c1c(-c2ccc(C)cc2)csc1NC(=O)Cc1ccc(OC)c(OC)c1	none (no result: NR2E3 ag-2) | NR2E3 ag confirm inactive | GAL4-VP16 luc inactive
C[C@@H]1/C=C/CC(=O)N[C@H](c2ccccc2)[C@H](C)/C=C/CC(=O)N[C@@H]1c1ccccc1	none (no result: NR2E3 ag-1, PG9 Ab binder, NR2E3 ag-2, GalR3 antagonist)
Cc1csc(NC(=O)C(Cc2ccccc2)n2cccc2)n1 (centres undefined)	none
CCCc1ccc(C(C)NC(=S)NC2CCCCC2)cc1 (centres undefined)	none (no result: NR2E3 ag-2) | NR2E3 ag confirm inactive | GAL4-VP16 luc inactive
O=C(NC1CCCC1)c1cc(COc2ccc3ncccc3c2)on1	NR2E3 ag-1 95 (no result: NR1D1 modulator, PG9 Ab binder, GalR3 antagonist) | NR2E3 ag confirm 95 | GAL4-VP16 luc 84
COC(=O)C12OCC34C(CC5C(C)=C(O)C(=O)CC5(C)C3C(O)C1O)OC(=O)C(OC(=O)C=C(C)C)C24 (centres undefined)	NR2E3 ag-1 103.4 (no result: NR2E3 ag-2) | NR2E3 ag confirm 99.5 | GAL4-VP16 luc 98.4
COC(=O)[C@]12C[C@H](CC(=O)NCCC(C)C)C(=O)N(Cc3ccco3)C1=C[C@H](COCc1ccccc1)O[C@@H]2C	none (no result: NR2E3 ag-1, PG9 Ab binder, NR2E3 ag-2, GalR3 antagonist)
Cc1cccc2nc(-c3ccco3)c(Nc3ccccc3)n12	none
COc1ccccc1CNc1nc(NCc2ccccc2OC)c2sccc2n1	NR2E3 ag-1 75.1 (no result: NR2E3 ag-2) | NR2E3 ag confirm 75.0 | GAL4-VP16 luc inactive
COc1cccc(CNc2ncnc3cc(Cl)ccc23)c1	none (no result: NR2E3 ag-2) | NR2E3 ag confirm 84 | GAL4-VP16 luc inactive
CC(=O)c1c(C)[nH]c(C(=O)OCC(=O)Nc2ccc(Cl)cc2[N+](=O)[O-])c1C	NR2E3 ag-1 86, GalR3 antagonist 71 | NR2E3 ag confirm 96 | GAL4-VP16 luc 89
O=C(NCC1CCCO1)C1CC(c2ccc(Cl)c(Cl)c2)=NO1 (centres undefined)	none | NR2E3 ag confirm inactive | GAL4-VP16 luc inactive
COc1ccc(NC(=O)N2CCN(c3cccc(C(F)(F)F)c3)CC2)cc1	none
CC(C)(C)OC(=O)/C=C/[C@H](CCCCl)Sc1ccc(C(C)(C)C)cc1	none (no result: NR2E3 ag-1, PG9 Ab binder, NR2E3 ag-2, GalR3 antagonist)
CN(C)S(=O)(=O)c1ccc(NC(=O)N2CCN(c3cccc(C(F)(F)F)c3)CC2)cc1	none | NR2E3 ag confirm 80.0 | GAL4-VP16 luc inactive
C[C@@H]1CC2C3CCC4=CC(=O)C=C[C@]4(C)[C@@]3(F)[C@@H](O)C[C@]2(C)[C@H]1C(=O)CO (some centres undefined)	none (no result: NR2E3 ag-1, PG9 Ab binder, NR2E3 ag-2, GalR3 antagonist)
COc1cccc(NS(=O)(=O)c2ccc3c(c2)NC(=O)C(C)S3)c1 (centres undefined)	none | NR2E3 ag confirm inactive | GAL4-VP16 luc inactive
O=C(NCc1c(F)cccc1F)c1cc(COc2c(F)cccc2F)on1	NR2E3 ag-1 89 | NR2E3 ag confirm inactive | GAL4-VP16 luc inactive
COc1nc(C)ccc1-c1noc(-c2cccs2)n1	none
C[C@]12CCC3c4ccc(O)cc4CCC3C1CC[C@@H]2O (some centres undefined)	none (no result: NR2E3 ag-1, PG9 Ab binder, NR2E3 ag-2, GalR3 antagonist)
CNc1sc(C(=O)c2cccs2)c(N)c1-c1nc2ccccc2s1	none | NR2E3 ag confirm inactive | GAL4-VP16 luc inactive
COC(=O)[C@]1(CNC(=O)C(F)(F)F)CC(=O)N(C)[C@@H]1c1ccccc1	none (no result: NR2E3 ag-1, PG9 Ab binder, NR2E3 ag-2, GalR3 antagonist)
COc1ccc(CCn2c(-c3ccccc3)nc3c(c(=O)c4ccccc4n3C)c2=O)cc1	none (no result: NR2E3 ag-1)
CSCCCNC(=O)Cn1nc(Cc2ccncc2)c2ccccc2c1=O	none (no result: NR2E3 ag-1, PG9 Ab binder, NR2E3 ag-2, GalR3 antagonist)
COc1cc(OC)c(OC)cc1CNC(=O)c1ccc(COc2ccccc2)cc1	none | NR2E3 ag confirm inactive | GAL4-VP16 luc inactive
Cc1nn(Cc2ccc(C(=O)Nc3nccs3)cc2)c(C)c1Cl	none | NR2E3 ag confirm inactive | GAL4-VP16 luc inactive
CCc1cccc(C)c1NC(=O)CSc1nc(-c2ccccc2F)nc2nc[nH]c12	none
CCCCNC(=O)C[C@@H]1C(=O)N(CCc2ccc(Cl)cc2)C2=CCCCC[C@]21C(=O)OC	none (no result: NR2E3 ag-1, PG9 Ab binder, NR2E3 ag-2, GalR3 antagonist)
C=CCOC(=O)N1CCN(C(=O)c2ccc3c(c2)nc(C)n3C2CCCC2)CC1	none (no result: NR2E3 ag-1, PG9 Ab binder, NR2E3 ag-2, GalR3 antagonist)
CCC(C)[C@H]1CNC(=S)N1CCc1cc(C(F)(F)F)cc(C(F)(F)F)c1 (some centres undefined)	none | NR2E3 ag confirm inactive | GAL4-VP16 luc inactive
CCC[C@H]1[C@@H](OC(=O)NCc2ccc(OC)c(OC)c2)CC[C@@]23CCCN2C(=O)CCC[C@@H]13	none (no result: NR2E3 ag-1, PG9 Ab binder, NR2E3 ag-2, GalR3 antagonist)
CC(C)OC(=O)NCCOC(=O)Nc1ccc(Cl)c(Cl)c1	none | NR2E3 ag confirm 92 | GAL4-VP16 luc 74
